In data set [1] the test system is RAW264.7. Briefly: Inhibition of zymosan phagocytosis in mouse RAW264.7 cells at 10 uM preincubated before zymosan addition by flow cytometry. It is filed as functional, cell-based. The method, boiled down:
(§1)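 CD11b+ peritoneal macrophages (4 × 10^6/well) or RAW264.7 cells (2 × 10^6/well) were adhered 2 h and pretreated 30 min (5, 10, 20 µM; screen at 10 µM). Cells were scraped, washed, and incubated with FITC-zymosan (5 particles/cell) for 1 h at 37 °C. After washing, uptake was read by flow cytometry as a phagocytic index relative to untreated cells. Cytochalasin D 5 µM was the control.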

Data set [2] deals with Peritoneal macrophage cell. Briefly: Effect on Dectin-1 mRNA expression in C57BL/6 mouse CD11b(+) peritoneal macrophages at 20 uM preincubated for 30 mins before zymosan exposure for 6 hrs by real-time PCR. On the technique in general: Quantitative PCR measures a nucleic acid by following its amplification.
The subject of data set [3] is RAW264.7. Briefly: Reduction in GTP-bound Rac2 protein expression in mouse RAW264.7 cells at 20 uM preincubated for 20 mins before zymosan exposure for 15 mins by Western blot based pull down assay. It is filed as functional, cell-based. The method, boiled down:
(§2)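 RAW264.7 cells were pretreated with 20 µM (20 min for Rac1 and Rac2; 5 min for Cdc42), then given zymosan 200 µg/ml for 15 min. GTP-bound Rac1, Rac2 and Cdc42 were pulled down with an active pull-down kit and western blotted. Bands were quantified by densitometry and normalized to β-actin.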
(Immunoblotting shows a protein as a band on a membrane.)

Data set [4] relates to Peritoneal macrophage cell. Briefly: Effect on TLR2 mRNA expression in C57BL/6 mouse CD11b(+) peritoneal macrophages at 20 uM preincubated for 30 mins before zymosan exposure for 6 hrs by real-time PCR.
Data set [5] has as its system RAW264.7. Briefly: Inhibition of zymosan phagocytosis in mouse RAW264.7 cells preincubated before zymosan addition by flow cytometry. The class given is functional, cell-based. The method, boiled down:
as §1

Data set [6] concerns Peritoneal macrophage cell. The data set is described as follows: Inhibition of zymosan phagocytosis in C57BL/6 mouse CD11b(+) peritoneal macrophages preincubated before zymosan addition by flow cytometry. It is filed as functional, cell-based. The method, boiled down:
as §1

The subject of data set [7] is Peritoneal macrophage cell. The data set is described as follows: Effect on TLR1 mRNA expression in C57BL/6 mouse CD11b(+) peritoneal macrophages at 20 uM preincubated for 30 mins before zymosan exposure for 6 hrs by real-time PCR.
Data set [8] concerns RAW264.7. Briefly: Reduction in GTP-bound Rac1 protein expression in mouse RAW264.7 cells at 20 uM preincubated for 20 mins before zymosan exposure for 15 mins by Western blot based pull down assay. The class given is functional, cell-based. The method, boiled down:
as §2

Data set [9] has as its system Peritoneal macrophage cell. Briefly: Effect on TLR6 mRNA expression in C57BL/6 mouse CD11b(+) peritoneal macrophages at 20 uM preincubated for 30 mins before zymosan exposure for 6 hrs by real-time PCR.
Data set [10] concerns RAW264.7. Briefly: Toxicity in zymosan-induced mouse RAW264.7 cells at 5 to 20 uM preincubated before zymosan addition. The following applies: raw264.7, 20 µM. It is filed as cell-based.
The test system of data set [11] is RAW264.7. Briefly: Reduction in GTP-bound Cdc42 protein expression in mouse RAW264.7 cells at 20 uM preincubated for 5 mins before zymosan exposure for 15 mins by Western blot based pull down assay. The class given is functional, cell-based. In outline:
as §2

Data set [12] in a line: Toxicity in zymosan-induced C57BL/6 mouse CD11b(+) peritoneal macrophages at 5 to 20 uM preincubated before zymosan addition. The class given is cell-based. The following applies: peritoneal macrophage cell.
Data set [13] is filed under the species Mus musculus. Briefly: Inhibition of zymosan-induced PI3K in C57BL/6 mouse CD11b(+) peritoneal macrophages assessed as reduction in AKT Ser473 phosphorylation at 20 uM preincubated for 15 mins before zymosan exposure for 30 mins by Western blot. The method, boiled down:
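CD11b+ peritoneal macrophages from male C57BL/6 mice (thioglycollate-elicited; cells pooled from twenty mice) were pretreated with 20 µM for 15 min, then given zymosan 200 µg/ml for 30 min. Western blot for phospho-Akt (Ser473) and total Akt. p-Akt was quantified by densitometry and expressed as fold change.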

Data set [14] deals with Peritoneal macrophage cell. The data set is described as follows: Inhibition of zymosan phagocytosis in C57BL/6 mouse CD11b(+) peritoneal macrophages at 20 uM preincubated before zymosan addition by flow cytometry. It is filed as functional, cell-based. In outline: as §1
On the technique in general: A flow cytometer gives signals particle by particle.

Each structure is given as a SMILES string. Active and inactive are the calls of the source. The rule behind the calls is not given here.

With `CCCOc1ccc(-c2cccc(C(=O)NCCCN3CCCC3)c2)cc1`, the inhibition result in data set [1] was “Active”.
For `CCCOc1ccc(-c2cccc(C(=O)NCCCN(C)C)c2)cc1`, the inhibition result in data set [1] was “Active”.
Turning to `CCCOc1ccc(-c2cccc(C(=O)NCCCN(CC)CC)c2)cc1`, the result in [2], in data set [4], in data set [7] and in data set [9] was inactive. For the same compound, the result in [3], in data set [8] and in data set [11] was Active. Besides, the inhibition entry in data set [5] and in [6] was “Dose-dependent effect” each time. The Activity entry in data set [10] and in data set [12] was “Non-toxic” throughout.
As for `CCCNC(=O)c1cccc(-c2ccc(OCCC)cc2)c1`, the inhibition result in data set [1] is “Active”.
Regarding `O=c1cc(N2CCOCC2)oc2c(-c3ccccc3)cccc12`, the inhibition entry in data set [13] was “Active”. The inhibition entry in [14] is “inactive”.
As for `CCCOc1ccc(-c2cccc(C(=O)NCCCN3CCOCC3)c2)cc1`, the inhibition result in data set [1] was “inactive”.
Regarding `CCCOc1ccc(-c2cccc(C(=O)NCCCN3CCCCC3)c2)cc1`, the inhibition result in data set [1] was “Active”.
For `CCCOc1ccc(-c2cccc(C(=O)NCCN(CC)CC)c2)cc1`, the inhibition entry in data set [1] is “inactive”.
